Measured values published in ChEMBL document CHEMBL5360562 (Eur J Med Chem, 2023).
Converted amounts (≈) assume the structure as drawn.

How the values were obtained:
Acinetobacter baumannii [1] = assay: Potentiation of Clarithromycin antibacterial activity against Acinetobacter baumannii AB5075 assessed as fold reduction in clarithromycin MIC at 15 uM incubated for 16 hrs by broth microdilution method; type: functional
Acinetobacter baumannii [2] = assay: Potentiation of Clarithromycin antibacterial activity against Acinetobacter baumannii AB5075 assessed as fold reduction in clarithromycin MIC at 5 uM incubated for 16 hrs by broth microdilution method; type: functional
Method in brief: (§1)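 Checkerboard-style potentiation by broth microdilution. 6 h day cultures in CAMHB diluted to 5×10^5 CFU/mL. Adjuvant added from 10 mM DMSO stock at fixed concentration throughout. […] Controls: antibiotic alone, adjuvant alone, media only. Incubated stationary at 37 °C for 16 h. MIC is lowest concentration with no visible growth; fold reduction taken against the antibiotic-alone lane.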

[3] = Therapeutic index, ratio of IC50 for antiproliferative against human HepG2 cells assessed as reduction in cell viability to MIC for potentiation of Clarithromycin antibacterial activity against Acinetobacter baumannii […] assessed as clarithromycin MIC; type: toxicity, cell-based; settings: read-out: TI
Acinetobacter baumannii [4] = assay: Potentiation of Clarithromycin antibacterial activity against Acinetobacter baumannii AB5075 assessed as clarithromycin MIC at 5 uM incubated for 16 hrs by broth microdilution method; type: functional
Acinetobacter baumannii [5] = assay: Potentiation of Clarithromycin antibacterial activity against Acinetobacter baumannii AB5075 assessed as clarithromycin MIC at 15 uM incubated for 16 hrs by broth microdilution method; type: functional
[6] = Antiproliferative against human HepG2 cells assessed as reduction in cell viability incubated for 24 hrs by XTT assay; type: toxicity, cell-based
Acinetobacter baumannii [7] = assay: Potentiation of Clarithromycin antibacterial activity against Acinetobacter baumannii AB5075 assessed as clarithromycin MIC at 7.5 uM incubated for 16 hrs by broth microdilution method; type: functional
[8] = Metabolic stability in human liver microsomes assessed as parent compound remaining in presence of NADPH measured at 1 hr by UV-UPLC analysis; type: ADME, Microsome
Acinetobacter baumannii [9] = assay: Potentiation of Clarithromycin antibacterial activity against Acinetobacter baumannii AB5075 assessed as fold reduction in clarithromycin MIC at 7.5 uM incubated for 16 hrs by broth microdilution method; type: functional; method in brief: as §1
Acinetobacter baumannii [10] = assay: Antibacterial activity against Acinetobacter baumannii AB5075 assessed as reduction in bacterial growth incubated for 16 hrs by broth microdilution method; type: functional
[11] = Stability of compound in human plasma assessed as parent compound remaining measured at 4 hrs; type: ADME, cell-free
Method in brief: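 Compound at 20 μM final in human plasma (from 10 mM DMSO stock), 37 °C; aliquots at 0, 30, 60, 120, 240 min quenched in internal standard in 1:1 ACN/MeOH, centrifuged, supernatant analysed by UPLC-MRM. Peak-area ratio to internal standard expressed as % parent remaining relative to 0 min; half-life calculated.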

Acinetobacter baumannii [12] = assay: Potentiation of rifampicin antibacterial activity against Acinetobacter baumannii AB5075 assessed as rifampicin MIC at 7.5 uM incubated for 16 hrs by broth microdilution method; type: functional
Method in brief: (§2)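 A. baumannii AB5075 6 h day cultures in CAMHB subcultured to 5×10^5 CFU/mL; adjuvant added from 10 mM DMSO stock at fixed concentration, then rifampicin (DMSO) twofold serially diluted in adjuvant-containing broth. Antibiotic-alone and adjuvant-alone control lanes.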

Acinetobacter baumannii [13] = assay: Potentiation of Azithromycin antibacterial activity against Acinetobacter baumannii AB5075 assessed as azithromycin MIC at 20 uM incubated for 16 hrs by broth microdilution method; type: functional
Acinetobacter baumannii [14] = assay: Potentiation of erythromycin antibacterial activity against Acinetobacter baumannii AB5075 assessed as erythromycin MIC at 30 uM incubated for 16 hrs by broth microdilution method; type: functional
Acinetobacter baumannii [15] = assay: Potentiation of Azithromycin antibacterial activity against Acinetobacter baumannii AB5075 assessed as azithromycin MIC at 7.5 uM incubated for 16 hrs by broth microdilution method; type: functional
Acinetobacter baumannii [16] = assay: Potentiation of Clarithromycin antibacterial activity against Acinetobacter baumannii AB4498 assessed as clarithromycin MIC at 10 uM incubated for 16 hrs by broth microdilution method; type: functional
Acinetobacter baumannii [17] = assay: Potentiation of Clarithromycin antibacterial activity against Acinetobacter baumannii AB5711 assessed as clarithromycin MIC at 10 uM incubated for 16 hrs by broth microdilution method; type: functional
Acinetobacter baumannii [18] = assay: Potentiation of Clarithromycin antibacterial activity against Acinetobacter baumannii AB5075 assessed as fold reduction in clarithromycin MIC at 1.5 uM incubated for 16 hrs by broth microdilution method; type: functional
Acinetobacter baumannii [19] = assay: Potentiation of Clarithromycin antibacterial activity against Acinetobacter baumannii AB5075 assessed as fold reduction in clarithromycin MIC at 10 uM incubated for 16 hrs by broth microdilution method; type: functional; method in brief: as §1
Acinetobacter baumannii [20] = assay: Potentiation of Clarithromycin antibacterial activity against Acinetobacter baumannii AB5075 assessed as clarithromycin MIC at 10 uM incubated for 16 hrs by broth microdilution method; type: functional
Acinetobacter baumannii [21] = assay: Potentiation of Clarithromycin antibacterial activity against Acinetobacter baumannii AB5075 assessed as clarithromycin MIC at 1.5 uM incubated for 16 hrs by broth microdilution method; type: functional; method in brief: as §1
Acinetobacter baumannii [22] = assay: Potentiation of Clarithromycin antibacterial activity against Acinetobacter baumannii AB5075 assessed as clarithromycin MIC at 2.5 uM incubated for 16 hrs by broth microdilution method; type: functional
Acinetobacter baumannii [23] = assay: Potentiation of Clarithromycin antibacterial activity against Acinetobacter baumannii AB3785 assessed as clarithromycin MIC at 10 uM incubated for 16 hrs by broth microdilution method; type: functional
Acinetobacter baumannii [24] = assay: Potentiation of Clarithromycin antibacterial activity against Acinetobacter baumannii AB5075 assessed as fold reduction in clarithromycin MIC at 30 uM incubated for 16 hrs by broth microdilution method; type: functional; method in brief: as §1
Acinetobacter baumannii [25] = assay: Potentiation of rifampicin antibacterial activity against Acinetobacter baumannii AB5075 assessed as rifampicin MIC at 10 uM incubated for 16 hrs by broth microdilution method; type: functional
Acinetobacter baumannii [26] = assay: Potentiation of rifampicin antibacterial activity against Acinetobacter baumannii AB5075 assessed as fold reduction in rifampicin MIC at 10 uM incubated for 16 hrs by broth microdilution method; type: functional
Acinetobacter baumannii [27] = assay: Potentiation of erythromycin antibacterial activity against Acinetobacter baumannii AB5075 assessed as erythromycin MIC at 10 uM incubated for 16 hrs by broth microdilution method; type: functional
Acinetobacter baumannii [28] = assay: Potentiation of Clarithromycin antibacterial activity against Acinetobacter baumannii AB5075 assessed as reduction in clarithromycin MIC at 20 uM incubated for 16 hrs by broth microdilution method; type: functional
Acinetobacter baumannii [29] = assay: Potentiation of Clarithromycin antibacterial activity against Acinetobacter baumannii AB5674 assessed as clarithromycin MIC at 10 uM incubated for 16 hrs by broth microdilution method; type: functional
Acinetobacter baumannii [30] = assay: Potentiation of erythromycin antibacterial activity against Acinetobacter baumannii AB5075 assessed as erythromycin MIC at 20 uM incubated for 16 hrs by broth microdilution method; type: functional
Acinetobacter baumannii [31] = assay: Potentiation of Azithromycin antibacterial activity against Acinetobacter baumannii AB5075 assessed as azithromycin MIC at 10 uM incubated for 16 hrs by broth microdilution method; type: functional
Acinetobacter baumannii [32] = assay: Potentiation of Clarithromycin antibacterial activity against Acinetobacter baumannii AB5075 assessed as clarithromycin MIC at 30 uM incubated for 16 hrs by broth microdilution method; type: functional
Acinetobacter baumannii [33] = assay: Potentiation of erythromycin antibacterial activity against Acinetobacter baumannii AB5075 assessed as erythromycin MIC at 7.5 uM incubated for 16 hrs by broth microdilution method; type: functional
Acinetobacter baumannii [34] = assay: Potentiation of Clarithromycin antibacterial activity against Acinetobacter baumannii AB3560 assessed as clarithromycin MIC at 10 uM incubated for 16 hrs by broth microdilution method; type: functional
Acinetobacter baumannii [35] = assay: Potentiation of Clarithromycin antibacterial activity against Acinetobacter baumannii AB967 assessed as clarithromycin MIC at 10 uM incubated for 16 hrs by broth microdilution method; type: functional
Acinetobacter baumannii [36] = assay: Potentiation of Azithromycin antibacterial activity against Acinetobacter baumannii AB5075 assessed as azithromycin MIC at 30 uM incubated for 16 hrs by broth microdilution method; type: functional
Acinetobacter baumannii [37] = assay: Potentiation of rifampicin antibacterial activity against Acinetobacter baumannii AB5075 assessed as rifampicin MIC at 5 uM incubated for 16 hrs by broth microdilution method; type: functional; method in brief: as §2
Acinetobacter baumannii [38] = assay: Potentiation of rifampicin antibacterial activity against Acinetobacter baumannii AB5075 assessed as rifampicin MIC at 30 uM incubated for 16 hrs by broth microdilution method; type: functional
Acinetobacter baumannii [39] = assay: Potentiation of rifampicin antibacterial activity against Acinetobacter baumannii AB5075 assessed as rifampicin MIC at 20 uM incubated for 16 hrs by broth microdilution method; type: functional

## Nc1nc(-c2ccc(NC(=O)Nc3cc(Br)cc(Br)c3)cc2)c[nH]1
Acinetobacter baumannii [1]
  fold change (FC): 256
Acinetobacter baumannii [2]
  fold change (FC): 8
[3]
  selectivity ratio: 6.3
Acinetobacter baumannii [4]
  MIC: 4 µg/mL
Acinetobacter baumannii [5]
  MIC: 0.125 µg/mL
[6]
  IC50 at 24 h: 23.2 µg/mL (≈ 51.4 µM)
Acinetobacter baumannii [7]
  MIC: 0.25 µg/mL
[8]
  Stability: 54%
Acinetobacter baumannii [9]
  fold change (FC): 128
Acinetobacter baumannii [10]
  MIC: 50 µM (≈ 22.6 µg/mL)
[11]
  Stability: 89%

## Cl.Cl.Nc1nc(-c2cc(F)cc(NC(=O)Nc3cc(F)cc(-c4c[nH]c(N)n4)c3)c2)c[nH]1
Acinetobacter baumannii [12]
  MIC: 0.06 µg/mL
Acinetobacter baumannii [13]
  MIC: 1 µg/mL
Acinetobacter baumannii [14]
  MIC: 0.125 µg/mL
Acinetobacter baumannii [15]
  MIC: 2 µg/mL
Acinetobacter baumannii [16]
  MIC: ≤ 0.062 µg/mL
Acinetobacter baumannii [17]
  MIC: 0.125 µg/mL
Acinetobacter baumannii [18]
  fold change (FC): 16
Acinetobacter baumannii [2]
  fold change (FC): 64
Acinetobacter baumannii [19]
  fold change (FC): 256
Acinetobacter baumannii [20]
  MIC: 0.125 µg/mL
Acinetobacter baumannii [21]
  MIC: 2 µg/mL
Acinetobacter baumannii [22]
  MIC: 1 µg/mL
Acinetobacter baumannii [23]
  MIC: ≤ 0.062 µg/mL
[3]
  selectivity ratio: > 353
Acinetobacter baumannii [24]
  fold change (FC): >=512
Acinetobacter baumannii [25]
  MIC: 0.031 µg/mL
Acinetobacter baumannii [4]
  MIC: 0.5 µg/mL
Acinetobacter baumannii [26]
  fold change (FC): 32
Acinetobacter baumannii [27]
  MIC: 0.25 µg/mL
Acinetobacter baumannii [28]
  fold change (FC): >=512
Acinetobacter baumannii [28]; Acinetobacter baumannii, AB5075
  MIC: ≤ 0.062 µg/mL
[6]
  IC50 at 24 h: > 256 µg/mL
Acinetobacter baumannii [7]
  MIC: 0.25 µg/mL
Acinetobacter baumannii [29]
  MIC: ≤ 0.062 µg/mL
[8]
  Stability: 86%
Acinetobacter baumannii [30]
  MIC: 0.25 µg/mL
Acinetobacter baumannii [9]
  fold change (FC): 128
Acinetobacter baumannii [31]
  MIC: 1 µg/mL
Acinetobacter baumannii [32]
  MIC: ≤ 0.062 µg/mL
Acinetobacter baumannii [33]
  MIC: 1 µg/mL
Acinetobacter baumannii [34]
  MIC: ≤ 0.062 µg/mL
Acinetobacter baumannii [35]
  MIC: ≤ 0.062 µg/mL
Acinetobacter baumannii [36]
  MIC: 0.5 µg/mL
Acinetobacter baumannii [10]
  MIC: > 200 µM
Acinetobacter baumannii [37]
  MIC: 0.25 µg/mL
[11]
  Stability: > 95%
Acinetobacter baumannii [38]
  MIC: 0.003 µg/mL
Acinetobacter baumannii [39]
  MIC: 0.007 µg/mL
